PMC5363680 (Molecular Therapy. Nucleic Acids, 2017)

How the values were obtained:
[1] = biological target: proteinase (Parengyodontium album, UniProt P06873); test: Coincubation of CPP with proteinase, peptide fragments by UPLC; assay type: in vitro ADME; details: coincubation of CPP with the enzyme, 2 hr at 37°C, data not shown
[2] = system: luc2 gene in U87 MG-luc2 cells; test: luc2 gene downregulation after CPP-mediated siRNA delivery; assay type: cell-based, human; details: MR30, 25 nM siRNA, 10% FBS media, 24 hr post treatment
[3] = system: U87 cells; test: LDH leakage; assay type: cell-based, human; details: reduced serum media, 6 hr, complexes and free peptide at a higher concentration
Procedure, shortened: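 U87 cells grown 24 hr in serum-containing medium, then switched to serum-free conditions: medium removed and complexes or free peptide added, diluted 1:10 in medium. Controls were untreated cells, 0.1% Triton X-100 and cell-free wells. After 6 hr at 37°C, 5% CO2, LDH activity (CytoTox-ONE) was measured per kit protocol and normalized to controls.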

[4] = system: U87 cells; test: Neutral red lyso-toxicity assay, serum-free conditions; assay type: cell-based, human; details: reduced serum media, 6 hr, CPP and CPP/siRNA complexes at higher concentrations
Procedure, shortened: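 U87 cells grown 24 hr in serum-containing medium, then medium replaced by complexes or peptide diluted 1:10 in reduced-serum medium. Controls were untreated cells, 10 μM chloroquine and cell-free wells. Neutral red dye added and incubated 6 hr at 37°C, 5% CO2. Cells then washed with PBS, detection solution added for 10 min, absorbance read at 540 nm and normalized to controls.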

[5] = biological target: Proteinase K (Parengyodontium album, UniProt P06873); test: Proteinase K degradation of CPP/siRNA complexes, PicoGreen read-out; assay type: in vitro ADME; details: PF6 at MR10, same charge ratio as other CPPs
Chain of Proteinase K (P06873 106-384): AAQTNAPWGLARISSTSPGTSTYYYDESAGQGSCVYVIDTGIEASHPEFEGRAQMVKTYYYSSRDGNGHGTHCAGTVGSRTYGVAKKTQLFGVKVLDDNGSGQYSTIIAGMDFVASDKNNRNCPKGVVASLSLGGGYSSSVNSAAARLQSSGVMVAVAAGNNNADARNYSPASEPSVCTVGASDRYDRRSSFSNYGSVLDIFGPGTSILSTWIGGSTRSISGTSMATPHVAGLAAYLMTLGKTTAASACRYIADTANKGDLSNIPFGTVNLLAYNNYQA

Chain of proteinase (P06873 106-384): as above

- LDH leakage [3]: led to LDH leakage
- stability to proteinase, times higher than with other tested CPPs [5]: 10–20 times
Substance: Stearyl-AGYLLGKINLKALAALAKKIL-NH2 [PF6]
- degradation of CPP by the proteinase [1]: lack of a considerable increase of detectable peptide fragments
- downregulation of luc2 gene at MR30 [2]: 80%
- Neutral red assay (lyso-toxicity) [4]: showed toxic and/or buffering effects
